How the values were obtained:
[1] = system: Mus musculus; assay: CNS depressant activity in ip dosed mouse assessed as reinduction of anesthesia measured as loss of righting reflex compound administered immediately post recovery from hexobarbital anesthesia; assay type: functional
[2] = system: Mus musculus; assay: Anticonvulsant activity in ip dosed mouse assessed as inhibition of N-sulfamoylhexahydroazepine-induced seizure; assay type: functional
Method in brief: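 Mice dosed ip with test compound, then challenged with the convulsant N-sulfamoylhexahydroazepine; protection against seizures scored per a literature method. Ten animals per dose; ED50 derived in mg/kg ip.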

[3] = system: Mus musculus; assay: CNS depressant activity in mouse assessed as reduction in amphetamine-induced locomotor activity at 51.2 mg/kg, ip; assay type: functional; set-up: scale not given: the % may be the effect or the level left; details: route intraperitoneal
Method in brief: (§1)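 Locomotor activity of mice recorded in photocell activity cages after dl-amphetamine 4.0 mg/kg ip plus test compound ip at the stated dose. Five mice per group; result given as % change in activity.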

[4] = system: Mus musculus; assay: CNS depressant activity in mouse assessed as reduction in amphetamine-induced locomotor activity at 100 mg/kg, ip; assay type: functional; set-up: scale not given: the % may be the effect or the level left; details: route intraperitoneal; method in brief: as §1
[5] = system: Mus musculus; assay: CNS depressant activity in ip dosed mouse assessed as ataxia; assay type: functional
Method in brief: (§2)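 Behavioral observation in ip-dosed mice per a modified literature method, scoring ataxia, docility or loss of righting reflex. Ten animals per dose; ED50 in mg/kg ip.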

[6] = system: Mus musculus; assay: CNS depressant activity in ip dosed mouse assessed as docility; assay type: functional; method in brief: as §2
[7] = Acute toxicity in ip dosed Wistar rat measured 2 hrs post dose; assay type: organism-based; details: in vivo
[8] = system: Mus musculus; assay: CNS depressant activity in ip dosed mouse assessed as loss of righting reflex; assay type: functional; method in brief: as §2
[9] = system: Mus musculus; assay: CNS depressant activity in ip dosed mouse assessed as induction of neurologic deficit by rotarod test; assay type: functional
Method in brief: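 Rotarod test per a literature method in ip-dosed mice; failure scored as neurological deficit. Ten animals per dose; ND50 in mg/kg ip.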

[10] = system: Mus musculus; assay: CNS depressant activity in mouse assessed as reduction in amphetamine-induced locomotor activity at 50 mg/kg, ip; assay type: functional; set-up: scale not given: the % may be the effect or the level left; details: route intraperitoneal
Method in brief: (§3)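 Mice given test compound ip alongside dl-amphetamine 4.0 mg/kg ip; locomotor activity recorded in photocell activity cages, five mice per group; expressed as % change in activity.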

[11] = system: Mus musculus; assay: CNS depressant activity in mouse assessed as reduction in amphetamine-induced locomotor activity at 18.8 mg/kg, ip; assay type: functional; set-up: scale not given: the % may be the effect or the level left; details: route intraperitoneal; method in brief: as §1
[12] = system: Mus musculus; assay: CNS depressant activity in mouse assessed as reduction in amphetamine-induced locomotor activity at 25.6 mg/kg, ip; assay type: functional; set-up: scale not given: the % may be the effect or the level left; details: route intraperitoneal; method in brief: as §1
[13] = system: Mus musculus; assay: CNS depressant activity in mouse assessed as reduction in amphetamine-induced locomotor activity at 150 mg/kg, ip; assay type: functional; set-up: scale not given: the % may be the effect or the level left; details: route intraperitoneal; method in brief: as §1
[14] = system: Mus musculus; assay: CNS depressant activity in mouse assessed as reduction in amphetamine-induced locomotor activity at 75 mg/kg, ip; assay type: functional; set-up: scale not given: the % may be the effect or the level left; details: route intraperitoneal; method in brief: as §1
[15] = system: Mus musculus; assay: CNS depressant activity in mouse assessed as reduction in amphetamine-induced locomotor activity at 1.5 mg/kg, ip; assay type: functional; set-up: scale not given: the % may be the effect or the level left; details: route intraperitoneal; method in brief: as §3

Row | SMILES | ED50 [1] [mg/kg] | ED50 [2] [mg/kg] | Activity [3] [%] | Activity [4] [%] | ED50 [5] [mg/kg] | ED50 [6] [mg/kg] | LD50 at 2 h [7] [mg/kg] | ED50 [8] [mg/kg] | ED50 [9] [mg/kg] | Activity [10] [%] | Activity [11] [%] | Activity [12] [%] | Activity [13] [%] | Activity [14] [%] | Activity [15] [%]
1 | CN1C(=O)CNC(=O)c2ccc(Cl)cc21 | > 102 | > 102 | 30 | – | – | – | – | – | – | – | – | – | – | – | –
2 | CN1C(=O)CNC(=O)c2cc(Cl)ccc21 | 39.4 | > 100 | – | 75 | – | – | – | – | – | – | – | – | – | – | –
3 | CCOC1=NCC(=O)N(C)c2ccc(C)cc21 | 18.4 | > 102 | 44 | – | 133 | 137 | 300 | 141 | 87.6 | – | – | – | – | – | –
4 | CN1C(=O)CN=C(OCC(F)(F)F)c2cc(Cl)ccc21 | > 102 | > 102 | 48 | – | – | – | – | – | – | – | – | – | – | – | –
5 | CCOC1=NCC(=O)N(C)c2c1cc(Cl)cc2[N+](=O)[O-] | > 102 | > 102 | 19 | – | – | – | – | – | – | – | – | – | – | – | –
6 | CN1C(=O)CN=C(OCCBr)c2cc(Cl)ccc21 | > 102 | > 102 | – | – | – | – | – | – | – | – | – | – | – | – | –
7 | CCOC1=NCC(=O)N(C)c2cc(Cl)ccc21 | 38.4 | 29.9 | 50 | – | 67.7 | 56.5 | 600 | 74.4 | 61.8 | – | – | – | – | – | –
8 | CC(OC1=NCC(=O)N(C)c2ccc(Cl)cc21)C(F)(F)F (configuration not stated) | > 200 | 100 | – | 73 | 250 | 130 | 300 | 288 | 123 | – | – | – | – | – | –
9 | CN1C(=O)CN=C(Oc2ccccc2)c2cc(Cl)ccc21 | > 102 | 50.1 | 68 | – | – | – | – | – | – | – | – | – | – | – | –
10 | CN1C(=O)CN=C(c2ccccc2)c2cc(Cl)ccc21 [DIAZEPAM] | 1.6 | 1.1 | – | – | 21.9 | 4.1 | – | 8.9 | 5.2 | 8 | – | – | – | – | –
11 | CCOC1=NCC(=O)N(C)c2ccc(Cl)cc21 | 2.9 | 35.2 | – | – | 45.3 | 42.8 | 300 | 39.3 | 68.5 | – | 93 | – | – | – | –
12 | COC1=NCC(=O)N(C)c2ccc(Cl)cc21 | 16.5 | > 50 | – | – | 68 | 59.3 | > 200 | 300 | – | 50 | – | – | – | – | –
13 | CN1C(=O)CNC(=O)c2cc([N+](=O)[O-])ccc21 | > 102 | > 102 | 51 | – | – | – | – | – | – | – | – | – | – | – | –
14 | Cc1ccc2c(c1)C(=O)NCC(=O)N2C | > 102 | > 102 | 62 | – | – | – | – | – | – | – | – | – | – | – | –
15 | C=CCOC1=NCC(=O)N(C)c2ccc(Cl)cc21 | 54.4 | 63.9 | 55 | – | – | – | – | – | – | – | – | – | – | – | –
16 | CCOC1=NCC(=O)N(C)c2ccc([N+](=O)[O-])cc21 | 9 | 87.8 | 27 | – | 42.5 | 11.3 | 600 | 37.5 | 15.8 | – | – | – | – | – | –
17 | C#CCOC1=NCC(=O)N(C)c2ccc(Cl)cc21 | 22.9 | > 25 | – | – | 22.7 | 20.8 | 138 | 28.5 | – | – | – | 44 | – | – | –
18 | CN1C(=O)CN=C(Oc2ccccc2F)c2cc(Cl)ccc21 | > 200 | > 200 | 45 | – | 240 | 240 | 650 | 428 | 146 | – | – | – | – | – | –
19 | CCOC1=NCC(=O)N(c2ccccc2)c2ccc(Cl)cc21 | > 150 | > 150 | – | – | 300 | 300 | 650 | 300 | – | – | – | – | 50 | – | –
20 | CN1C(=O)CN=C(OCC(Cl)Cl)c2cc(Cl)ccc21 | 143 | 128 | – | – | – | – | – | – | – | – | – | – | – | – | –
21 | CCOC1=NCC(=O)N(CC)c2ccc(Cl)cc21 | 21.8 | > 75 | – | – | 100 | 100 | 600 | 600 | – | – | – | – | – | 5 | –
22 | Cc1cc(Cl)ccc1OC1=NCC(=O)N(C)c2ccc(Cl)cc21 | > 102 | > 102 | 36 | – | – | – | – | – | – | – | – | – | – | – | –
23 | CN1C(=O)CNC(=O)c2cc(Cl)cc([N+](=O)[O-])c21 | > 102 | > 102 | 24 | – | – | – | – | – | – | – | – | – | – | – | –
24 | O=C1CN=C(c2ccccc2)c2cc([N+](=O)[O-])ccc2N1 [NITRAZEPAM] | 0.8 | 1 | – | – | 1.5 | 1.5 | 733 | 1.5 | 0.5 | – | – | – | – | – | 50
25 | CCCOC1=NCC(=O)N(C)c2ccc(Cl)cc21 | 19.2 | 38.2 | 50 | – | 52.5 | 93.1 | > 400 | 78.1 | – | – | – | – | – | – | –

Source: ChEMBL document CHEMBL3272103, “Synthesis and central nervous system evaluation of some 5-alkoxy-3H-1,4-benzodiazepin-2(1H)-ones” (J Med Chem, 1977)
